Measurements reported in ChEMBL document CHEMBL5096226, “Structure-Activity Relationship Study of Momordica Saponin II Derivatives as Vaccine Adjuvants” (J Med Chem, 2022).
The source made the active and inactive calls.

Experiments:
Format in all cases: functional, organism-based
[1] = test system: Mus musculus; experiment: Immuno-adjuvant activity in BALB/c mouse Splenocyte assessed as increase in CD4+ surface expression of PD-1 at 50 ug, sc administered on day 0, 14 and 28 and measured at week 6 post immunization by flow cytometry analysis; conditions: dose 50.0 µg, time 6.0 weeks
Method in brief: (§1)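 Female BALB/c mice (8–10 wk, six per group) given OVA 20 μg s.c. with adjuvant on days 0, 14, 28; spleens taken at week 6. Splenocytes stained with viability dye, Fc-blocked, surface-stained 30 min. For intracellular cytokines, cells stimulated 5 h with leukocyte activation cocktail plus GolgiPlug, then fixed/permeabilized. IL-21 detected with IL-21R Fc chimera. All steps at 4 °C. Read as MFI, mean ± SEM.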

[2] = test system: Mus musculus; experiment: Immuno-adjuvant activity in BALB/c mouse assessed as increase in anti-OVA Ig2a antibody in serum at 50 ug, sc administered on day 0, 14 and 28 and measured at 4 weeks in presence of chicken egg ovalbumin by ELISA; conditions: dose 50.0 µg, time 6.0 weeks, in the assay text read “measured at 6 weeks” for “measured at 4 weeks”
Method in brief: (§2)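 Female BALB/c mice (8–10 wk, six per group) immunized s.c. with OVA 20 μg ± adjuvant on days 0, 14, 28. Tail-vein serum taken before each dose and 2 wk after the last. ELISA on OVA-coated (0.1 μg/mL) plates in borate saline pH 8.2. Twofold serum dilutions in duplicate, overnight at 4 °C. HRP anti-mouse IgG/subclass applied 4 h, OPD substrate, read at 490 nm. Concentrations from reference-serum standard curves (4-parameter fit).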

[3] = test system: Mus musculus; experiment: Immuno-adjuvant activity in BALB/c mouse assessed as increase in anti-OVA IgG antibody in serum at 50 ug, sc administered on day 0, 14 and 28 and measured at 4 and 6 weeks in presence of chicken egg ovalbumin by ELISA; conditions: dose 50.0 µg, time 4-6 weeks; method in brief: as §2
[4] = test system: Mus musculus; experiment: Immuno-adjuvant activity in BALB/c mouse assessed as increase in anti-OVA IgG2a antibody in serum at 50 ug, sc administered on day 0, 14 and 28 and measured at 2 weeks in presence of chicken egg ovalbumin by ELISA; conditions: dose 50.0 µg, time 6.0 weeks, in the assay text read “measured at 6 weeks” for “measured at 2 weeks”; method in brief: as §2
[5] = test system: Mus musculus; experiment: Immuno-adjuvant activity in BALB/c mouse assessed as increase in intracellular level of INFgamma in spleen CD8+ cells at 50 ug, sc administered on day 0, 14 and 28 and measured at week 6 post immunization by flow cytometry analysis; conditions: dose 50.0 µg, time 6.0 weeks; method in brief: as §1
[6] = test system: Mus musculus; experiment: Immuno-adjuvant activity in BALB/c mouse assessed as increase in CD19+ B cells in spleen at 50 ug, sc administered on day 0, 14 and 28 and measured at week 6 post immunization by flow cytometry analysis; conditions: dose 50.0 µg, time 6.0 weeks
Method in brief: (§3)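 Female BALB/c mice (8–10 wk, six per group), OVA 20 μg s.c. plus adjuvant on days 0, 14, 28; spleens collected week 6. Single-cell splenocyte suspensions stained and analysed by flow cytometry. TFH gated PD-1+Bcl6+Foxp3−CD4+CD3+, TFR PD-1+Bcl6+Foxp3+CD4+CD3+, dark zone GC B cells CXCR4hiCD86loFas+GL-7+CD19+. Steps at 4 °C. Mean ± SEM; unpaired t tests.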

[7] = test system: Mus musculus; experiment: Immuno-adjuvant activity in BALB/c mouse assessed as increase in ratio of TFH to TFR cells at 50 ug, sc administered on day 0, 14 and 28 and measured at week 6 post immunization by flow cytometry analysis; conditions: dose 50.0 µg, time 6.0 weeks; method in brief: as §3
[8] = test system: Mus musculus; experiment: Immuno-adjuvant activity in BALB/c mouse assessed as increase in intracellular level of INFgamma in spleen CD4+ cells at 50 ug, sc administered on day 0, 14 and 28 and measured at week 6 post immunization by flow cytometry analysis; conditions: dose 50.0 µg, time 6.0 weeks; method in brief: as §1

Measured: Activity

C[C@@H]1O[C@@H](O[C@H]2[C@H](O)[C@@H](C(=O)NCCCCCCCCCCC(=O)OCc3cccc(Oc4ccccc4)c3)O[C@@H](O[C@H]3CC[C@]4(C)[C@H]5CC=C6[C@@H]7CC(C)(C)CC[C@]7(C(=O)O[C@@H]7O[C@H](C)[C@H](O)[C@H](O)[C@H]7O[C@@H]7O[C@@H](C)[C@H](O[C@@H]8OC[C@@H](O)[C@H](O)[C@H]8O)[C@@H](O[C@@H]8O[C@H](CO)[C@@H](O)[C@H](O[C@@H]9OC[C@@H](O)[C@H](O)[C@H]9O)[C@H]8O)[C@H]7O)[C@H](O)C[C@@]6(C)[C@]5(C)CC[C@H]4[C@]3(C)C=O)[C@@H]2O[C@@H]2O[C@H](CO)[C@H](O)[C@H](O)[C@H]2O)[C@H](O)[C@H](O)[C@H]1O
active: [1] | [2]

C[C@@H]1O[C@@H](O[C@H]2[C@H](O)[C@@H](C(=O)NCCCCCCCCCCCOCc3ccccc3)O[C@@H](O[C@H]3CC[C@]4(C)[C@H]5CC=C6[C@@H]7CC(C)(C)CC[C@]7(C(=O)O[C@@H]7O[C@H](C)[C@H](O)[C@H](O)[C@H]7O[C@@H]7O[C@@H](C)[C@H](O[C@@H]8OC[C@@H](O)[C@H](O)[C@H]8O)[C@@H](O[C@@H]8O[C@H](CO)[C@@H](O)[C@H](O[C@@H]9OC[C@@H](O)[C@H](O)[C@H]9O)[C@H]8O)[C@H]7O)[C@H](O)C[C@@]6(C)[C@]5(C)CC[C@H]4[C@]3(C)C=O)[C@@H]2O[C@@H]2O[C@H](CO)[C@H](O)[C@H](O)[C@H]2O)[C@H](O)[C@H](O)[C@H]1O
active: [3] | [4]

C[C@@H]1O[C@@H](O[C@H]2[C@H](O)[C@@H](C(=O)NCCCCCCCCCCCOC(=O)c3ccccc3)O[C@@H](O[C@H]3CC[C@]4(C)[C@H]5CC=C6[C@@H]7CC(C)(C)CC[C@]7(C(=O)O[C@@H]7O[C@H](C)[C@H](O)[C@H](O)[C@H]7O[C@@H]7O[C@@H](C)[C@H](O[C@@H]8OC[C@@H](O)[C@H](O)[C@H]8O)[C@@H](O[C@@H]8O[C@H](CO)[C@@H](O)[C@H](O[C@@H]9OC[C@@H](O)[C@H](O)[C@H]9O)[C@H]8O)[C@H]7O)[C@H](O)C[C@@]6(C)[C@]5(C)CC[C@H]4[C@]3(C)C=O)[C@@H]2O[C@@H]2O[C@H](CO)[C@H](O)[C@H](O)[C@H]2O)[C@H](O)[C@H](O)[C@H]1O
active: [3] | [4]

COc1cc(COC(=O)CCCCCCCCCCNC(=O)[C@H]2O[C@@H](O[C@H]3CC[C@]4(C)[C@H]5CC=C6[C@@H]7CC(C)(C)CC[C@]7(C(=O)O[C@@H]7O[C@H](C)[C@H](O)[C@H](O)[C@H]7O[C@@H]7O[C@@H](C)[C@H](O[C@@H]8OC[C@@H](O)[C@H](O)[C@H]8O)[C@@H](O[C@@H]8O[C@H](CO)[C@@H](O)[C@H](O[C@@H]9OC[C@@H](O)[C@H](O)[C@H]9O)[C@H]8O)[C@H]7O)[C@H](O)C[C@@]6(C)[C@]5(C)CC[C@H]4[C@]3(C)C=O)[C@H](O[C@@H]3O[C@H](CO)[C@H](O)[C@H](O)[C@H]3O)[C@@H](O[C@@H]3O[C@@H](C)[C@H](O)[C@@H](O)[C@H]3O)[C@@H]2O)cc(OC)c1
active: [2]

C[C@@H]1O[C@@H](O[C@H]2[C@H](O)[C@@H](C(=O)NCCCCCCCCCCC(=O)OCc3ccc(F)cc3)O[C@@H](O[C@H]3CC[C@]4(C)[C@H]5CC=C6[C@@H]7CC(C)(C)CC[C@]7(C(=O)O[C@@H]7O[C@H](C)[C@H](O)[C@H](O)[C@H]7O[C@@H]7O[C@@H](C)[C@H](O[C@@H]8OC[C@@H](O)[C@H](O)[C@H]8O)[C@@H](O[C@@H]8O[C@H](CO)[C@@H](O)[C@H](O[C@@H]9OC[C@@H](O)[C@H](O)[C@H]9O)[C@H]8O)[C@H]7O)[C@H](O)C[C@@]6(C)[C@]5(C)CC[C@H]4[C@]3(C)C=O)[C@@H]2O[C@@H]2O[C@H](CO)[C@H](O)[C@H](O)[C@H]2O)[C@H](O)[C@H](O)[C@H]1O
active: [1] | [5] | [6] | [2] | [7]

C[C@@H]1O[C@@H](O[C@H]2[C@H](O)[C@@H](C(=O)NCCCCCCCCCCC(=O)OCc3cccc([N+](=O)[O-])c3)O[C@@H](O[C@H]3CC[C@]4(C)[C@H]5CC=C6[C@@H]7CC(C)(C)CC[C@]7(C(=O)O[C@@H]7O[C@H](C)[C@H](O)[C@H](O)[C@H]7O[C@@H]7O[C@@H](C)[C@H](O[C@@H]8OC[C@@H](O)[C@H](O)[C@H]8O)[C@@H](O[C@@H]8O[C@H](CO)[C@@H](O)[C@H](O[C@@H]9OC[C@@H](O)[C@H](O)[C@H]9O)[C@H]8O)[C@H]7O)[C@H](O)C[C@@]6(C)[C@]5(C)CC[C@H]4[C@]3(C)C=O)[C@@H]2O[C@@H]2O[C@H](CO)[C@H](O)[C@H](O)[C@H]2O)[C@H](O)[C@H](O)[C@H]1O
not listed: [3] | [4]
active: all other assays above

C[C@@H]1O[C@@H](O[C@H]2[C@H](O)[C@@H](C(=O)NCCCCCCCCCCNC(=O)c3ccccc3)O[C@@H](O[C@H]3CC[C@]4(C)[C@H]5CC=C6[C@@H]7CC(C)(C)CC[C@]7(C(=O)O[C@@H]7O[C@H](C)[C@H](O)[C@H](O)[C@H]7O[C@@H]7O[C@@H](C)[C@H](O[C@@H]8OC[C@@H](O)[C@H](O)[C@H]8O)[C@@H](O[C@@H]8O[C@H](CO)[C@@H](O)[C@H](O[C@@H]9OC[C@@H](O)[C@H](O)[C@H]9O)[C@H]8O)[C@H]7O)[C@H](O)C[C@@]6(C)[C@]5(C)CC[C@H]4[C@]3(C)C=O)[C@@H]2O[C@@H]2O[C@H](CO)[C@H](O)[C@H](O)[C@H]2O)[C@H](O)[C@H](O)[C@H]1O
active: [4]

COc1cccc(COC(=O)CCCCCCCCCCNC(=O)[C@H]2O[C@@H](O[C@H]3CC[C@]4(C)[C@H]5CC=C6[C@@H]7CC(C)(C)CC[C@]7(C(=O)O[C@@H]7O[C@H](C)[C@H](O)[C@H](O)[C@H]7O[C@@H]7O[C@@H](C)[C@H](O[C@@H]8OC[C@@H](O)[C@H](O)[C@H]8O)[C@@H](O[C@@H]8O[C@H](CO)[C@@H](O)[C@H](O[C@@H]9OC[C@@H](O)[C@H](O)[C@H]9O)[C@H]8O)[C@H]7O)[C@H](O)C[C@@]6(C)[C@]5(C)CC[C@H]4[C@]3(C)C=O)[C@H](O[C@@H]3O[C@H](CO)[C@H](O)[C@H](O)[C@H]3O)[C@@H](O[C@@H]3O[C@@H](C)[C@H](O)[C@@H](O)[C@H]3O)[C@@H]2O)c1
active: [1] | [5] | [6] | [2] | [8]
